Data: ChEMBL document CHEMBL5034020, “Self-Masked Aldehyde Inhibitors: A Novel Strategy for Inhibiting Cysteine Proteases” (J Med Chem, 2021)
Active and inactive are the calls of the source. The rule behind the calls is not given here. Residues, ends and D or L forms follow the SMILES beside them. *: point of attachment. Cbz = O=C(OCc1ccccc1)*

Columns and labels:
Cruzipain = Cruzipain (Trypanosoma cruzi, UniProt P25779); experiment: Time dependent inhibition of Trypanosoma cruzi cruzain using Cbz-Phe-Arg-AMC as substrate assessed as inhibition constant for EI complex measured for 0.5 to 1 hr by fluorescence based analysis
Cruzipain, sequence (P25779 whole entry): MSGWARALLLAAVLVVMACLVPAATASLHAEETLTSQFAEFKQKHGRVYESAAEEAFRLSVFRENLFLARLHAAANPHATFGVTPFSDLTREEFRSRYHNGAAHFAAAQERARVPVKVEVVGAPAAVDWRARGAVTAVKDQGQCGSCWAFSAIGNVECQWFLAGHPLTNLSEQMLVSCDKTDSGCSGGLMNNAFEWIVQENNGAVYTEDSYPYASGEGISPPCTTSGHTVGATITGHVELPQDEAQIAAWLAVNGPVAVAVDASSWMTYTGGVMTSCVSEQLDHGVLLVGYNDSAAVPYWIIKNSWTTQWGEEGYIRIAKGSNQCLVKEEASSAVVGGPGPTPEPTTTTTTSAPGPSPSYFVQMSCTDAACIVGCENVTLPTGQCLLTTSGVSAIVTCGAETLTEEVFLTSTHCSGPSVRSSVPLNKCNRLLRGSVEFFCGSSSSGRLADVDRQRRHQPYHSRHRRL

[1] = test system: Trypanosoma brucei brucei; experiment: Antitrypanosomal activity against bloodstream form of Trypanosoma brucei brucei measured after 3 to 4 days by Z2 coulter counter based analysis; format: functional, organism-based
In short: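 Bloodstream-form T. b. brucei SM427 grown at 37 °C in HM1–9 with 10% FBS and penicillin–streptomycin, seeded at ~1×10⁶ cells. Inhibitor at 0.5–20 μM final (DMSO <1%). Cultures diluted daily to stay in log phase, with inhibitor re-added each time. Cells counted with a Coulter counter.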

Trypanosoma cruzi = experiment: Antitrypanosomal activity against Trypanosoma cruzi infected in mouse C2C12 cells incubated for 2 days by DAPI staining based microscopic analysis; format: functional, organism-based; conditions: C2C12, 48 h
In short: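 Inhibitor added as 3-fold serial dilutions, top 40 μM (typically 0.02–40 μM), 2 days at 37 °C. Fixed with 2% PFA in PBS, stained with 5 μg/mL DAPI for >30 min in the dark, then imaged to count parasites and host cells.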

[2] = biological target: Cruzipain (Trypanosoma cruzi) (UniProt P25779); experiment: Reversible inhibition of Trypanosoma cruzi cruzain using Cbz-Phe-Arg-AMC as substrate assessed as enzyme recovery at 10 fold >apparent Ki preincubated for 2 hrs followed by 100-fold dilution in presence of substrate by rapid dilution assay relative to control; design: scale not given: the % may be the effect or the level left
Cruzipain (Trypanosoma cruzi), sequence (P25779 123-467 limits assumed): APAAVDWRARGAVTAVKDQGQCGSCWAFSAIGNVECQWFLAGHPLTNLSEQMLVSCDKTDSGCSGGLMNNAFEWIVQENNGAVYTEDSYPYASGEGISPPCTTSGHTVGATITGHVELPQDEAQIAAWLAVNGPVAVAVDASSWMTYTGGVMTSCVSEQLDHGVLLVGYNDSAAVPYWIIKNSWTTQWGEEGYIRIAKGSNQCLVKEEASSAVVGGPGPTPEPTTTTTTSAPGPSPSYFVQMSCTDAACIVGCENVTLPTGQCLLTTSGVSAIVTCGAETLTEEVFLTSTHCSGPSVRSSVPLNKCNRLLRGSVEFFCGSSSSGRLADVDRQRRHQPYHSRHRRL

[3] = biological target: Cruzipain (Trypanosoma cruzi) (UniProt P25779); experiment: Reversible inhibition of Trypanosoma cruzi cruzain using Cbz-Phe-Arg-AMC as substrate at 0.1 times apparent Ki preincubated for 2 hrs followed by 100-fold dilution in presence of substrate by rapid dilution assay relative to control
[4] = biological target: Cruzipain (Trypanosoma cruzi) (UniProt P25779); experiment: Binding affinity to Trypanosoma cruzi cruzain assessed as formation of enzyme-inhibitor adducts by measuring mass changes by mass spectrometric analysis
C2C12 = experiment: Cytotoxicity against mouse C2C12 cells assessed as reduction in cell viability at up to 40 uM; format: cell-based
[5] = biological target: Cruzipain (Trypanosoma cruzi) (UniProt P25779); experiment: Time dependent inhibition of Trypanosoma cruzi cruzain using Cbz-Phe-Arg-AMC as substrate measured after >= 20 mins; conditions: time min >=20, TDE = time-dependent effect
In short: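 Started by adding cruzain to 0.2 nM. Fluorescence (ex 360 / em 460 nm) followed for 20–60 min.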

[6] = Chemical stability of the compound in NMR buffer in absence of DTT assessed as phenylhydrazone formation at 0.2 mM incubated for 2 hrs in presence of 1 M phenyl hydrazine by UV absorbance based analysis; format: physicochemical; conditions: 200 µM
In short: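 0.2 mM compound treated with 1 mM phenylhydrazine final (added from a 1 M stock) in NMR buffer lacking DTT, with a DMSO control. Phenylhydrazone formation followed continuously by UV absorbance at 282 nm for 2 h.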

[7] = biological target: Cruzipain (Trypanosoma cruzi) (UniProt P25779); experiment: Binding affinity to Trypanosoma cruzi cruzain assessed as covalent bond formation between compound and Cys25 residue by 2D HSQC NMR spectroscopy analysis
In short: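 ¹³C-labelled lactol diluted from a 10 mM DMSO-d6 stock into NMR buffer. Control at 0.6 mM; sample at 0.4 mM with 0.44 mM freshly SEC-purified cruzain. ¹H-¹³C HSQC recorded at 800 MHz and 25 °C, with a spectrum acquired after 1 h with enzyme.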

[8] = biological target: Cruzipain (Trypanosoma cruzi) (UniProt P25779); experiment: Reversible inhibition of Trypanosoma cruzi cruzain using Cbz-Phe-Arg-AMC as substrate assessed as enzyme recovery preincubated for 2 hrs followed by 100-fold dilution in presence of substrate by rapid dilution assay
[9] = Stability of the compound in buffer at pH 7.5 assessed as conversion to N-((2S)-1-((3S)-2-hydroxychroman-3-ylamino)-1-oxo-3-phenylpropan-2-yl)-4-methylpiperazine-1-carboxamide by measuring half life by LC-MS analysis; format: physicochemical
Liver carboxylesterase = biological target: T1, Liver carboxylesterase (Sus scrofa, UniProt Q29550); experiment: Stability of the compound in buffer at pH 7.5 assessed as porcine esterase-mediated compound degradation measured over 3 hrs by LC-MS analysis; format: ADME; conditions: pig, read-out: Drug degradation
T1 sequence (Q29550 whole entry): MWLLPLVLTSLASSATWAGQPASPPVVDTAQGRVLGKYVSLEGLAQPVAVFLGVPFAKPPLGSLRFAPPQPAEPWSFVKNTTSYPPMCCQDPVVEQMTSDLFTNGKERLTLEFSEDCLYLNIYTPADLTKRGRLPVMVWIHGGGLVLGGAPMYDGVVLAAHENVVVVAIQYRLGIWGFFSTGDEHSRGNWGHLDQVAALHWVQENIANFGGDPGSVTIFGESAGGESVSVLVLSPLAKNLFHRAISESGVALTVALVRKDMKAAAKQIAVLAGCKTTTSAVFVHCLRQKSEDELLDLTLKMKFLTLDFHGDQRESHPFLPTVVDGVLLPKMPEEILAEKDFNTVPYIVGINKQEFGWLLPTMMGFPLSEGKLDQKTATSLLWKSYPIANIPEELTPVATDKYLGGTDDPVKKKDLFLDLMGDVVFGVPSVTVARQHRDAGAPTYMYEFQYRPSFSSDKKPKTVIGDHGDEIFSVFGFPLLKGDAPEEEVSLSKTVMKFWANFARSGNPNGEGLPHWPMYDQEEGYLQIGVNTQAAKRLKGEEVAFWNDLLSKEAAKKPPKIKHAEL
In short: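 Prodrugs at 2 mM in cruzain assay buffer (pH 7.5, 10% DMSO) with porcine liver esterase at 40 U/mL, shaken at 37 °C. Controls without esterase and buffer only. Aliquots taken at 0–300 min and quenched with MeCN, then the supernatant analysed by HPLC–MS with detection at 270 nm.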

Cytochrome P450 3A4 = Cytochrome P450 3A4 (Homo sapiens, UniProt P08684); experiment: Metabolic stability of the compound assessed as CYP3A4 (unknown origin)-mediated conversion to N-((2S)-1-((3S)-2-hydroxychroman-3-ylamino)-1-oxo-3-phenylpropan-2-yl)-4-methylpiperazine-1-carboxamide measured up to 4 hrs in presence of NADPH-regenerating system; format: ADME
Cytochrome P450 3A4, sequence (P08684 whole entry): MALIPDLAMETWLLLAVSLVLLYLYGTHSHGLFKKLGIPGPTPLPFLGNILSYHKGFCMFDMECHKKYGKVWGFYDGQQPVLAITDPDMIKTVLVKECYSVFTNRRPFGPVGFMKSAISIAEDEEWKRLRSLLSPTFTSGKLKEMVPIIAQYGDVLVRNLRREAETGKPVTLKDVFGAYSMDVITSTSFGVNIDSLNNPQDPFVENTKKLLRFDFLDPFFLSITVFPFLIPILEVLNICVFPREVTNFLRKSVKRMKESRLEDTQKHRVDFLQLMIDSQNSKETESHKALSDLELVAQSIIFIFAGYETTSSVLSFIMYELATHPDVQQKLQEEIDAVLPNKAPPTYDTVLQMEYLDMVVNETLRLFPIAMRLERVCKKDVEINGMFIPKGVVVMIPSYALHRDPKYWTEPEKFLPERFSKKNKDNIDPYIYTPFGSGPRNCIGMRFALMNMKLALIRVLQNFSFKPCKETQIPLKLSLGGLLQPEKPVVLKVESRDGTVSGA

Cytochrome P450 2D6 = Cytochrome P450 2D6 (Homo sapiens, UniProt P10635); experiment: Metabolic stability of the compound assessed as CYP2D6 (unknown origin)-mediated conversion to N-((2S)-1-((3S)-2-hydroxychroman-3-ylamino)-1-oxo-3-phenylpropan-2-yl)-4-methylpiperazine-1-carboxamide measured up to 4 hrs in presence of NADPH-regenerating system; format: ADME
Cytochrome P450 2D6, sequence (P10635 whole entry): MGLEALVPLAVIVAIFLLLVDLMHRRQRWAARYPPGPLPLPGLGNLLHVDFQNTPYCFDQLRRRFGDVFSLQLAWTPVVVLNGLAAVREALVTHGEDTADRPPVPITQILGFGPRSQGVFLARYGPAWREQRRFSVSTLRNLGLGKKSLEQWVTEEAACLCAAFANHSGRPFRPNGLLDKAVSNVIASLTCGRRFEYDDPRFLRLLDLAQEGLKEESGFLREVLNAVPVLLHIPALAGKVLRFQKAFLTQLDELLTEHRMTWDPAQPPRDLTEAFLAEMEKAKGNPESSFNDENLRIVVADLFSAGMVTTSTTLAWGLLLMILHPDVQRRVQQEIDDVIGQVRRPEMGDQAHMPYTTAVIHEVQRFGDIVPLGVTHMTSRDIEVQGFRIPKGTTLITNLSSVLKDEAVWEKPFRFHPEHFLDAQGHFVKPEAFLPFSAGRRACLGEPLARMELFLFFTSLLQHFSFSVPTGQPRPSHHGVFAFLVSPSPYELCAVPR

Cytochrome P450 2C9 = Cytochrome P450 2C9 (Homo sapiens, UniProt P11712); experiment: Metabolic stability of the compound assessed as CYP2C9 (unknown origin)-mediated conversion to N-((2S)-1-((3S)-2-hydroxychroman-3-ylamino)-1-oxo-3-phenylpropan-2-yl)-4-methylpiperazine-1-carboxamide measured up to 4 hrs in presence of NADPH-regenerating system; format: ADME
Cytochrome P450 2C9, sequence (P11712 whole entry): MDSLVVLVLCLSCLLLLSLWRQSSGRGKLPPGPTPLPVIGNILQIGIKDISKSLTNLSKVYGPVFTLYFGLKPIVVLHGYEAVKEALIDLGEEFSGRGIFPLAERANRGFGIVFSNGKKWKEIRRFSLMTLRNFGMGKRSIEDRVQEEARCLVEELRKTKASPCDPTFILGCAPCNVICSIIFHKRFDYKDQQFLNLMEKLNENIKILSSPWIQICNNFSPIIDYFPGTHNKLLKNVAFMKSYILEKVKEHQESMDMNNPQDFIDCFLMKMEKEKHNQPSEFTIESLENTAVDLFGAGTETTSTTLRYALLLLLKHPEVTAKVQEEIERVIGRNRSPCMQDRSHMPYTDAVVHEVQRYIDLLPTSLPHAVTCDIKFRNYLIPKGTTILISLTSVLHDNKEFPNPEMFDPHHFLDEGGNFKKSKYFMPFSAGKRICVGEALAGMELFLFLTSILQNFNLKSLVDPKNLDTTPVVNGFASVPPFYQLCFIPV

[10] = biological target: Cruzipain (Trypanosoma cruzi) (UniProt P25779); experiment: Time dependent inhibition of Trypanosoma cruzi cruzain using Cbz-Phe-Arg-AMC as substrate assessed as association rate constant for EI complex measured over 30 mins
[11] = Selectivity index, ratio of EC50 for antitrypanosomal activity against bloodstream form of Trypanosoma brucei brucei measured after 3 to 4 days by Z2 coulter counter based analysis to Ki for time dependent inhibition of Trypanosoma cruzi cruzain using Cbz-Phe-Arg-AMC as substrate assessed as inhibition constant for EI complex measured for 0.5 to 1 hr by fluorescence based analysis; format: toxicity

SMILES | Ki (Cruzipain) [µM] | EC50 [1] [µM] | EC50 (Trypanosoma cruzi) [µM] | Activity [2] [%] | inhibition [3] [%] | Activity (C2C12) | also measured
O=C(N[C@@H](Cc1ccccc1)C(=O)N[C@H]1Cc2ccccc2OC1O)OCc1ccccc1 (stereo partly drawn) | 0.049 | 6.8 | 2.9 | 91 | 9 | Non-Toxic | Activity [4]: Active
Cc1ccc2c(c1)C[C@H](NC(=O)[C@H](Cc1ccccc1)NC(=O)OCc1ccccc1)C(O)O2 (stereo partly drawn) |  | 0.5 | 5.7 | 91 | 9 | Non-Toxic | Activity [4]: Active
CN1CCN(C(=O)N[C@@H](Cc2ccccc2)C(=O)N[C@H]2Cc3ccccc3OC2O)CC1 (stereo partly drawn) | 0.047 | 0.6 | > 20 |  |  | Non-Toxic | inhibition [5]: Tde; Activity [4]: Active; Stability [6]: Stable; Activity [7]: Active; Activity [8]: inactive
O=C(CN[C@@H](Cc1ccccc1)C(=O)N[C@H](CO)Cc1ccccc1O)OCc1ccccc1 | > 10 |  |  |  |  |  | 
CCC(=O)OC1Oc2ccccc2C[C@@H]1NC(=O)[C@H](Cc1ccccc1)NC(=O)N1CCN(C)CC1 (stereo partly drawn) | > 5 | 3.1 |  |  |  | Non-Toxic | t1/2 [9]: 24 min
CC(=O)OC1Oc2ccccc2C[C@@H]1NC(=O)[C@H](Cc1ccccc1)NC(=O)N1CCN(C)CC1 (stereo partly drawn) | 1 | 3.7 | 13 |  |  | Non-Toxic | metabolised at 3 h (Liver carboxylesterase): 10%; t1/2 [9]: 48 min
COc1ccc2c(c1)C[C@H](NC(=O)[C@H](Cc1ccccc1)NC(=O)OCc1ccccc1)C(O)O2 (stereo partly drawn) | 0.35 | 2.6 |  | 91 | 9 | Non-Toxic | 
CC(C)OC1Oc2ccccc2C[C@@H]1NC(=O)[C@H](Cc1ccccc1)NC(=O)N1CCN(C)CC1 (stereo partly drawn) | > 5 | 14 |  |  |  | Non-Toxic | Stability (Cytochrome P450 3A4): Stable; Stability (Cytochrome P450 2D6): Stable; Stability (Cytochrome P450 2C9): Stable
CCOC1Oc2ccccc2C[C@@H]1NC(=O)[C@H](Cc1ccccc1)NC(=O)N1CCN(C)CC1 (stereo partly drawn) | > 5 | 12 |  |  |  | Non-Toxic | Stability (Cytochrome P450 3A4): Stable; Stability (Cytochrome P450 2D6): Stable; Stability (Cytochrome P450 2C9): Stable
CN1CCN(C(=O)N[C@@H](Cc2ccccc2)C(=O)N[C@@H]2Cc3ccccc3C[C@H]2O)CC1 (mixture of isomers) | > 100 |  |  |  |  |  | 
CN1CCN(C(=O)N[C@@H](Cc2ccccc2)C(=O)N[C@H](C=O)CCc2ccccc2)CC1 |  |  |  |  |  |  | inhibition [5]: Tde; Stability [6]: Unstable; Activity [8]: inactive
COC(=O)c1ccc2c(c1)C[C@H](NC(=O)[C@H](Cc1ccccc1)NC(=O)OCc1ccccc1)C(O)O2 (stereo partly drawn) | 0.018 | 4 | 3.5 | 91 | 9 | Non-Toxic | 
CN1CCN(C(=O)N[C@@H](Cc2ccccc2)C(=O)N[C@H](/C=C/S(=O)(=O)c2ccccc2)CCc2ccccc2)CC1 [K-777] |  |  | 0.04 |  |  | Toxic | 
O=C[C@H](Cc1ccccc1)NC(=O)[C@H](Cc1ccccc1)NC(=O)OCc1ccccc1 (Cbz-Phe-Phe-aldehyde) | 0.00044 | 3.3 | 0.5 |  |  | Toxic | Ka [10]: 7.6 10^-4/s; Ratio [11]: 7500; Activity [8]: inactive
O=C(N[C@@H](Cc1ccccc1)C(=O)N[C@H]1Cc2cc(F)ccc2OC1O)OCc1ccccc1 (stereo partly drawn) | 0.048 | 2.7 | 3.5 | 91 | 9 | Non-Toxic | Activity [4]: Active
CC(C)C(=O)OC1Oc2ccccc2C[C@@H]1NC(=O)[C@H](Cc1ccccc1)NC(=O)N1CCN(C)CC1 (stereo partly drawn) | > 5 | 4 | 10 |  |  | Non-Toxic | t1/2 [9]: 16 min
COc1ccccc1C[C@@H](C=O)NC(=O)[C@H](Cc1ccccc1)NCC(=O)OCc1ccccc1 | 0.022 |  |  |  |  |  | 
O=C(N[C@@H](Cc1ccccc1)C(=O)N[C@H]1Cc2cc(Cl)ccc2OC1O)OCc1ccccc1 (stereo partly drawn) | 0.074 | 5.8 |  | 91 | 9 | Non-Toxic | 
O=C(Cn1ccnc1[N+](=O)[O-])NCc1ccccc1 [BENZNIDAZOLE] |  |  | 4 |  |  |  | 
